Measurements: ChEMBL document CHEMBL4627284, “Pyrimethamine conjugated histone deacetylase inhibitors: Design, synthesis and evidence for triple negative breast cancer selective cytotoxicity” (Bioorg Med Chem, 2020)
Each block holds one molecule with its values, some of them ahead of it. Calls of active or inactive are those of the source. The calls are words filed in the database; no cut-off is given here.

Columns and labels:
MDA-MB-231 [1] = assay: cells; assay type: functional, cell-based; conditions: Homo sapiens, MDA-MB-231, 72 h
MCF7 = assay: cells; assay type: functional, cell-based; conditions: Homo sapiens, MCF7, 72 h
Vero = assay: cells; conditions: Chlorocebus sabaeus, 72 h
A549 = assay: cells; assay type: functional, cell-based; conditions: Homo sapiens, A549, 72 h
Histone deacetylase 8 = biological target: T1, Histone deacetylase 8 (Homo sapiens, UniProt Q9BY41); assay: Inhibition of human recombinant HDAC8 using fluorogenic HDAC substrate class 2A preincubated for 30 mins followed by substrate addition and measured after 15 mins by fluorogenic assay
T1 sequence (Q9BY41 whole entry): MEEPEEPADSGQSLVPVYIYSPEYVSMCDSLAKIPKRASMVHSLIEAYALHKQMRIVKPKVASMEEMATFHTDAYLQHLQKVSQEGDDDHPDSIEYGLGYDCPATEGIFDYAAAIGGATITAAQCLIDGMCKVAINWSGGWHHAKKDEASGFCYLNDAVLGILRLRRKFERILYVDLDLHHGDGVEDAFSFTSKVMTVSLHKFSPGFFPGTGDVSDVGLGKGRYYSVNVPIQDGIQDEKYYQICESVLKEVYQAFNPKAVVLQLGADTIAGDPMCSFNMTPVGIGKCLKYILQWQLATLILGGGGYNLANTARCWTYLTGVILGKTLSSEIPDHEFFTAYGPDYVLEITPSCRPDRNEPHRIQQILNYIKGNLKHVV

Histone deacetylase 1 [2] = biological target: T2, Histone deacetylase 1 (Homo sapiens, UniProt Q13547); assay: Inhibition of human recombinant HDAC1 using fluorogenic HDAC substrate preincubated for 30 mins followed by substrate addition and measured after 15 mins by fluorogenic assay
T2 sequence (Q13547 whole entry): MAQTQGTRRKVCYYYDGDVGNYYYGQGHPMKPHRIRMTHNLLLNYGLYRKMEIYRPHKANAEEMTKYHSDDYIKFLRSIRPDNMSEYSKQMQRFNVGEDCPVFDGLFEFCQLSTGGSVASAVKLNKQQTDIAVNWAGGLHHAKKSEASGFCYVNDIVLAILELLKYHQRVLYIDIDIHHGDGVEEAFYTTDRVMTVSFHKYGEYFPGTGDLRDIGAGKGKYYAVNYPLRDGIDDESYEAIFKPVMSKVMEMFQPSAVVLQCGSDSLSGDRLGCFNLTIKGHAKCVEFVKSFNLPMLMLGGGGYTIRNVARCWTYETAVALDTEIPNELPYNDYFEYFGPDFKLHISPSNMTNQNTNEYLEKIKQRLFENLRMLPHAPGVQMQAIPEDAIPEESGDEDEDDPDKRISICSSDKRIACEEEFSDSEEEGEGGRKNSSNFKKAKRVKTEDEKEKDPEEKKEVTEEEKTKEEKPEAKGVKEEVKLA

[3] = biological target: T3, Protein deacetylase HDAC6 (Homo sapiens, UniProt Q9UBN7); assay: Inhibition of human recombinant HDAC6 using fluorogenic HDAC substrate 3 preincubated for 30 mins followed by substrate addition and measured after 15 mins by fluorogenic assay
T3 sequence (Q9UBN7 whole entry): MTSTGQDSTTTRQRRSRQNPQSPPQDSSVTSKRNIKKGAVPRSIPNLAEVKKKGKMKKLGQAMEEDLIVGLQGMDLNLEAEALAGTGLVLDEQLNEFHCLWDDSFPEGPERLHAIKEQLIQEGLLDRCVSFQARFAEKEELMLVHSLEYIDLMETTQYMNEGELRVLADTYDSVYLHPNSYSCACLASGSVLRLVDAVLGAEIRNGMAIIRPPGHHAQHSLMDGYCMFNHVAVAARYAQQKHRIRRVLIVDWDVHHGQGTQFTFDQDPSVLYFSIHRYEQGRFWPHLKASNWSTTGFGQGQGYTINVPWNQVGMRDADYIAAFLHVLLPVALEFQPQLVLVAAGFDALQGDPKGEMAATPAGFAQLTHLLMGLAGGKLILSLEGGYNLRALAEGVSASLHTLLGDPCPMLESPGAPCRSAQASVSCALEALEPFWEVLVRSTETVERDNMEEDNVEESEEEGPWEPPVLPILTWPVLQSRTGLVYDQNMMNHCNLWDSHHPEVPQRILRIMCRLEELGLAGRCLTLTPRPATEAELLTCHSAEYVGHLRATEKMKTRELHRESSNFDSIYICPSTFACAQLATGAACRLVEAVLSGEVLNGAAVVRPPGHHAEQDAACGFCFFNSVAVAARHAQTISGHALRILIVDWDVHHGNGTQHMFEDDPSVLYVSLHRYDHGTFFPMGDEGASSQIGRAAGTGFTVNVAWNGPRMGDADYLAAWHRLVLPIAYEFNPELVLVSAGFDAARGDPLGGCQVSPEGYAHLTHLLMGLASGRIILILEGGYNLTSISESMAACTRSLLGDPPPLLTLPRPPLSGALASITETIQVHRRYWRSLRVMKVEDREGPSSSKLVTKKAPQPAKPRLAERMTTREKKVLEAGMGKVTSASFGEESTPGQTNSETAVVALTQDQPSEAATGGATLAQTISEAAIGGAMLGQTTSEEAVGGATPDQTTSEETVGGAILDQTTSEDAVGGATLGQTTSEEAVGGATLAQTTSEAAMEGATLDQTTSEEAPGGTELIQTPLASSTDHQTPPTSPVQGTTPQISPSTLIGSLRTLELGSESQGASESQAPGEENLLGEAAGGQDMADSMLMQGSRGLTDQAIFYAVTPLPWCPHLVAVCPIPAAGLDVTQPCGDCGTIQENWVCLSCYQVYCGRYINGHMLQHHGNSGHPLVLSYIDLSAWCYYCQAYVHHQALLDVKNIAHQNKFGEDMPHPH

[4] = biological target: Signal transducer and activator of transcription 3 (Homo sapiens) (UniProt P40763); assay: Inhibition of STAT3 in human MDA-MB-231 cells assessed as upregulation of p-p38 expression after 24 hrs by western blot analysis; assay type: cell-based
Signal transducer and activator of transcription 3 (Homo sapiens), sequence (P40763 whole entry): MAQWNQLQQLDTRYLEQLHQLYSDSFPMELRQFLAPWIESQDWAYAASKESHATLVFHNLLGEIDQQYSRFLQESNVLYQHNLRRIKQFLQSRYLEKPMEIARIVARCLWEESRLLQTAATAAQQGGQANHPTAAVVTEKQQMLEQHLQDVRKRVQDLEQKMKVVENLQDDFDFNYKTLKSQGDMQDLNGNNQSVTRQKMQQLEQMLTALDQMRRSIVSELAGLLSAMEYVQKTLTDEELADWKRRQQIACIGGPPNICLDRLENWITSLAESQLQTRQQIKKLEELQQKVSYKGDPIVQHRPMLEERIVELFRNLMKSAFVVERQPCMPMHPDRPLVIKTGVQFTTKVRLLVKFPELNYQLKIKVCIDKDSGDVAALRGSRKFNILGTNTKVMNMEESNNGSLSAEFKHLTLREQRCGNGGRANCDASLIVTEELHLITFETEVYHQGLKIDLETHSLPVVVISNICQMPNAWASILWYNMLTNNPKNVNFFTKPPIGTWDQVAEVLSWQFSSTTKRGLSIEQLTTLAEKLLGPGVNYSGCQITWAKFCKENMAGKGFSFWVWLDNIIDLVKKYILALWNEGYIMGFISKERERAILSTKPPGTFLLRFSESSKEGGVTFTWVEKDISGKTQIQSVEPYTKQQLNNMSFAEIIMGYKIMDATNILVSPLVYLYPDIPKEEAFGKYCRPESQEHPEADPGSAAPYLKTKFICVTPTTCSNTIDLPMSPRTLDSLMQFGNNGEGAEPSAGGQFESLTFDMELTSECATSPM
Procedure, shortened: (§1)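 MDA-MB-231 cells, 1*10⁶ per well, were grown in DMEM for 24 h, serum-starved for 24 h, then treated for 24 h from DMSO solutions (final DMSO 0.1%; DMSO control). Cells were lysed in RIPA with protease and phosphatase inhibitors and protein equalized by BCA. 20-40 µg was run on 4-20% gels and transferred to PVDF, which was blocked in 5% BSA. Primary antibodies were applied overnight and secondary for 1 h, and band intensities were quantified by infrared imaging.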

[5] = biological target: T4, Protein deacetylase HDAC6 (Homo sapiens) (UniProt Q9UBN7); assay: Inhibition of HDAC6 in human MDA-MB-231 cells assessed as accumulation of acetylated tubulin at 50 to 100 uM by western blot analysis; assay type: cell-based
T4 sequence (whole entry): T3 sequence (Q9UBN7 whole entry)
Procedure, shortened: (§2)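 MDA-MB-231 cells were grown in DMEM for 24 h, serum-starved for 24 h, then treated for 4 h (DMSO control). Lysates were made in RIPA with protease and phosphatase inhibitors and normalized by BCA. 20-40 µg was run on 4-20% gels and transferred to PVDF, which was blocked in 5% BSA. Membranes were probed overnight for acetyl-α-tubulin or acetyl-H4, then with secondary for 1 h, and bands were quantified by infrared imaging.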

[6] = biological target: Signal transducer and activator of transcription 3 (Homo sapiens) (UniProt P40763); assay: Inhibition of STAT3 in human MDA-MB-231 cells assessed as upregulation of Bcl-xLexpression after 24 hrs by western blot analysis; assay type: cell-based
Procedure, shortened: as §1

[7] = biological target: Signal transducer and activator of transcription 3 (Homo sapiens) (UniProt P40763); assay: Inhibition of STAT3 in human MDA-MB-231 cells assessed as effect on pSTAT3 expression at 50 to 100 uM after 24 hrs by western blot analysis; assay type: cell-based
Procedure, shortened: as §1

[8] = biological target: Signal transducer and activator of transcription 3 (Homo sapiens) (UniProt P40763); assay: Inhibition of STAT3 in human MDA-MB-231 cells assessed as downregulation of cyclinD1 expression at 100 to 200 uM after 24 hrs by western blot analysis; assay type: cell-based
Procedure, shortened: as §1

Histone deacetylase 1 [9] = biological target: T2, Histone deacetylase 1; assay: Inhibition of HDAC1 in human MDA-MB-231 cells assessed as accumulation of acetylated H4 at 50 to 100 uM by western blot analysis; assay type: cell-based
Procedure, shortened: as §2

[10] = biological target: Signal transducer and activator of transcription 3 (Homo sapiens) (UniProt P40763); assay: Inhibition of STAT3 in human MDA-MB-231 cells assessed as downregulation of Bcl-xL expression after 24 hrs by western blot analysis; assay type: cell-based
Procedure, shortened: as §1

MDA-MB-231 [11] = assay: Cell cycle arrest in human MDA-MB-231 cells assessed as accumulation of cells at S phase at 12.5 uM incubated for 48 hrs RNase/PI staining based flow cytometry assay (reference value: […] %); assay type: functional
Procedure, shortened: (§3)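 MDA-MB-231 cells, 5*10⁶ per 10 cm plate, were grown in DMEM for 24 h and then dosed for 48 h from DMSO stocks (final DMSO 0.1%; DMSO as control). Cells were trypsinized, washed twice in cold PBS and fixed in 70% ethanol overnight at -20°C. They were treated with 200 ug/mL RNase for 30 min, stained with 50 ug/mL PI at RT for 30 min, and DNA content was read by flow cytometry.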

MDA-MB-231 [12] = assay: Cell cycle arrest in human MDA-MB-231 cells assessed as accumulation of cells at G2 phase at 25 uM incubated for 48 hrs RNase/PI staining based flow cytometry assay (reference value: 17.4 %); assay type: functional
Procedure, shortened: as §3

[13] = biological target: Signal transducer and activator of transcription 3 (Homo sapiens) (UniProt P40763); assay: Inhibition of STAT3 in human MDA-MB-231 cells assessed as effect on pSTAT3 expression at 5 to 25 uM after 24 hrs by western blot analysis; assay type: cell-based
Procedure, shortened: as §1

[14] = biological target: Signal transducer and activator of transcription 3 (Homo sapiens) (UniProt P40763); assay: Inhibition of STAT3 in human MDA-MB-231 cells assessed as slight downregulation of Bcl-2 expression at 5 to 25 uM after 24 hrs by western blot analysis; assay type: cell-based
Procedure, shortened: as §1

MDA-MB-231 [15] = assay: Cell cycle arrest in human MDA-MB-231 cells assessed as accumulation of cells at S phase at 25 uM incubated for 48 hrs RNase/PI staining based flow cytometry assay (reference value: 11.5 %); assay type: functional
Procedure, shortened: as §3

Histone deacetylase 1 [16] = biological target: T2, Histone deacetylase 1; assay: Inhibition of HDAC1 in human MDA-MB-231 cells assessed as accumulation of acetylated H4 at 12.5 to 50 uM by western blot analysis; assay type: cell-based
Procedure, shortened: as §2

MDA-MB-231 [17] = assay: Cell cycle arrest in human MDA-MB-231 cells assessed as accumulation of cells at G2 phase at 12.5 uM incubated for 48 hrs RNase/PI staining based flow cytometry assay (reference value: 17.4 %); assay type: functional
Procedure, shortened: as §3

[18] = biological target: T4, Protein deacetylase HDAC6 (Homo sapiens); assay: Inhibition of HDAC6 in human MDA-MB-231 cells assessed as accumulation of acetylated tubulin at 12.5 to 50 uM by western blot analysis; assay type: cell-based
Procedure, shortened: as §2

[19] = biological target: Signal transducer and activator of transcription 3 (Homo sapiens) (UniProt P40763); assay: Inhibition of STAT3 in human MDA-MB-231 cells assessed as downregulation of cyclinD1 expression at 2.5 to 5 uM after 24 hrs by western blot analysis; assay type: cell-based
Procedure, shortened: as §1

MDA-MB-231 [20] = assay: Cell cycle arrest in human MDA-MB-231 cells assessed as accumulation of cells at G2 phase at 12.5 uM incubated for 48 hrs by flow cytometry (reference value: […] %)
MDA-MB-231 [21] = assay: Cell cycle arrest in human MDA-MB-231 cells assessed as accumulation of cells at G1 phase at 25 uM incubated for 48 hrs RNase/PI staining based flow cytometry assay (reference value: 64.3 %); assay type: functional
Procedure, shortened: as §3

IC50 (MDA-MB-231 [1]): 94.9 µM
IC50 (MCF7): 96.6 µM
IC50 (A549): 114 µM
Compound: CCOC(=O)CCCCCCCn1cc(-c2ccc(-c3c(N)nc(N)nc3CC)cc2)nn1
IC50 (Vero): 113 µM

IC50 (Histone deacetylase 8): 1.8 µM
IC50 (Histone deacetylase 1 [2]): 2.2 µM
IC50 [3]: 0.4 µM
Compound: CCc1nc(N)nc(N)c1-c1ccc(/C=C/C(=O)NO)cc1

IC50 (MDA-MB-231 [1]): 238 µM
inhibition [4]: Dose-dependent effect
IC50 (MCF7): 453 µM
inhibition [5]: inactive
inhibition [6]: Active
inhibition [7]: inactive
inhibition [8]: Active
inhibition (Histone deacetylase 1 [9]): inactive
Compound: CCc1nc(N)nc(N)c1-c1ccc(Cl)cc1 [PYRIMETHAMINE]

inhibition [10]: Dose-dependent effect
IC50 (MDA-MB-231 [1]): 21.4 µM
inhibition [4]: Dose-dependent effect
IC50 (MCF7): 83.3 µM
IC50 (Histone deacetylase 1 [2]): 0.21 µM
inhibition [13]: inactive
inhibition [14]: Active
inhibition (Histone deacetylase 1 [16]): Active
inhibition [18]: Active
IC50 (A549): 88.5 µM
inhibition [19]: Active
IC50 [3]: 0.021 µM
Compound: CCc1nc(N)nc(N)c1-c1ccc(-c2cn(CCCCCCCC(=O)NO)nn2)cc1
Activity (MDA-MB-231 [11]): 5.17%
Activity (MDA-MB-231 [12]): 70.6%
Activity (MDA-MB-231 [15]): 1.63%
Activity (MDA-MB-231 [17]): 66.8%
Activity (MDA-MB-231 [20]): 24%
Activity (MDA-MB-231 [21]): 22.1%
